≈ marks a conversion by molar mass, not a printed value.
These compounds were tested on WI-38 VA13 (assay: Cytotoxicity against human VA13 cells after 48 hrs by WST8 assay). Details: WI-38 VA13, 48 h.
Type: functional, cell-based
How it was run: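 VA-13 cells grown in RITC 80-7 with 10% FBS; ca. 5000 cells/well preincubated 24 h at 37 °C, 5% CO2, then compounds in DMSO added for 48 h. WST-8 added, formazan read at 450 nm; IC50 taken as 50% growth inhibition from viability-versus-concentration plot.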

`O=C1CCCC(=O)C1C(=O)CCc1ccccc1` and `COc1cc([C@H]2O[C@H](c3cc(OC)c4c(c3)OCO4)[C@@H](COC(C)=O)[C@@H]2CO)cc2c1OCO2` are within 1.5-fold of each other in IC50: 40.5 µg/mL (≈ 166 µM) for the first, 36.2 µg/mL (≈ 76.3 µM) for the second.

`CC(C)[C@@H](C)/C=C/[C@@H](C)[C@H]1CC[C@H]2[C@@]3(O)C=C[C@@]4(O)C[C@@H](O)CC[C@]4(C)[C@H]3CC[C@]12C` and `COc1cc([C@@H]2O[C@H](c3cc(OC)c4c(c3)OCO4)[C@@H](COC(C)=O)[C@@H]2COC(C)=O)cc(OC)c1O` are within 1.5-fold of each other in IC50: 48.1 µg/mL (≈ 112 µM) for the first, 47.4 µg/mL (≈ 91.4 µM) for the second.

`COc1ccc(-c2cc(=O)c3c(O)cc(OC)cc3o2)cc1` [APIGENIN DIMETHYLETHER] gave an IC50 of 38.9 µg/mL (≈ 130 µM).

The compounds below were run on HepG2 (assay: Cytotoxicity against human HepG2 cells after 48 hrs by WST8 assay). Details: HepG2, 48 h.
Type: functional, cell-based
How it was run: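 About 5000 cells per well, preincubated 24 h at 37 °C in 5% CO2. Cells kept in D-MEM with 10% FBS and 80 µg/mL kanamycin. Samples were added in DMSO and incubated a further 48 h. WST-8 formazan was read at 450 nm, viability was plotted against concentration, and IC50 was taken as the concentration giving 50% growth inhibition.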

Work on `CC(C)[C@@H](C)/C=C/[C@@H](C)[C@H]1CC[C@H]2[C@@]3(O)C=C[C@@]4(O)C[C@@H](O)CC[C@]4(C)[C@H]3CC[C@]12C` yielded an IC50 of 47.9 µg/mL (≈ 111 µM).

The compounds below were run against T1, P-glycoprotein (ABCB1) (Homo sapiens, UniProt P08183) (assay: Inhibition of P-glycoprotein-mediated multidrug resistance in adriamycin-resistant human A2780 cells assessed as calcein accumulation at 0.25 ug/ml after 15 mins relative to control). Details: probe calcein, values are per cent of control.
T1 sequence (P08183 whole entry): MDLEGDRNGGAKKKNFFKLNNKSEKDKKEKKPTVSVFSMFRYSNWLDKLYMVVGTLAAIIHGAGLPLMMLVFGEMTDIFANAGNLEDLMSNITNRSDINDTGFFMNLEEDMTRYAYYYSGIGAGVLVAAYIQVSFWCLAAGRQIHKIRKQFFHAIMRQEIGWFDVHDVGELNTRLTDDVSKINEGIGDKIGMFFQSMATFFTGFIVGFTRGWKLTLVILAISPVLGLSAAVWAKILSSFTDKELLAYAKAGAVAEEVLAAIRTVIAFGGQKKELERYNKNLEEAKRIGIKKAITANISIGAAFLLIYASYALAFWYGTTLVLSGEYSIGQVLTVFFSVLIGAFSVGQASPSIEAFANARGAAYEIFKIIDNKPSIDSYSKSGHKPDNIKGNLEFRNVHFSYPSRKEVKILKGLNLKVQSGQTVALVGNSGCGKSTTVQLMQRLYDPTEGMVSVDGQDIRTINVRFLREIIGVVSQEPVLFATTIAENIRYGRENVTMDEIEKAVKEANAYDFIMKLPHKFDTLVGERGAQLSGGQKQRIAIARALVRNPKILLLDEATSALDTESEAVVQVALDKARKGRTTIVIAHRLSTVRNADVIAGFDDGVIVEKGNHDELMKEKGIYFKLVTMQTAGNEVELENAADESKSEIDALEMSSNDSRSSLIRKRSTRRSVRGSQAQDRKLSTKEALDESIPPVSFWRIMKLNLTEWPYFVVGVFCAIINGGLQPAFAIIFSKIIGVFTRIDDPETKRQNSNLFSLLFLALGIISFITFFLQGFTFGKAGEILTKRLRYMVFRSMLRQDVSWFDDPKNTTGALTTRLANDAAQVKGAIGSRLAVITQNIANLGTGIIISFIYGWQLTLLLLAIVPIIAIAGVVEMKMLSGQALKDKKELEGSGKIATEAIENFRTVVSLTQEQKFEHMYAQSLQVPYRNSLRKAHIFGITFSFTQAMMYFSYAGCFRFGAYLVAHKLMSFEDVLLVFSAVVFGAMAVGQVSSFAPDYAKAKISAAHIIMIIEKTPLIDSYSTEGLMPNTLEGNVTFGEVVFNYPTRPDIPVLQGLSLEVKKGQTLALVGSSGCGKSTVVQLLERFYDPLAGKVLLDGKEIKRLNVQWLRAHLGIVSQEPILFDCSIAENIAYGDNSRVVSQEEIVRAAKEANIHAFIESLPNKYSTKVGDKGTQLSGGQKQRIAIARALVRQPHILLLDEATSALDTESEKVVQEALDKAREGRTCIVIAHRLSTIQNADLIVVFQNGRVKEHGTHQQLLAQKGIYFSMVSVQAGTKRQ
Type: cell-based

Compared with `COc1cc([C@@H]2O[C@H](c3cc(OC)c4c(c3)OCO4)[C@@H](COC(C)=O)[C@@H]2CO)cc(OC)c1OC`, `COc1cc([C@@H]2O[C@H](c3cc(OC)c4c(c3)OCO4)[C@@H](COC(C)=O)[C@@H]2COC(C)=O)cc(OC)c1O` is lower in response, % of control at 0.25 h, 0.25 ug/ml: 97% for the first, 88% for the second.

Going from `CC(C)[C@@H](C)/C=C/[C@@H](C)[C@H]1CC[C@H]2[C@@]3(O)C=C[C@@]4(O)C[C@@H](O)CC[C@]4(C)[C@H]3CC[C@]12C` to `COc1cc([C@H]2O[C@@H](c3cc(OC)c4c(c3)OCO4)[C@@H](COC(C)=O)[C@@H]2CO)cc2c1OCO2`, the response, % of control at 0.25 h, 0.25 ug/ml falls from 97% to 76%.

Each compound was assayed against T1, P-glycoprotein (ABCB1) (assay: Inhibition of P-glycoprotein-mediated multidrug resistance in adriamycin-resistant human A2780 cells assessed as calcein accumulation at 2.5 ug/ml after 15 mins relative to control). Details: probe calcein, values are per cent of control.
Type: cell-based

Going from `COc1cc([C@@H]2O[C@H](c3cc(OC)c4c(c3)OCO4)[C@@H](COC(C)=O)[C@@H]2CO)cc(OC)c1OC` to `COc1cc([C@@H]2O[C@H](c3cc(OC)c4c(c3)OCO4)[C@@H](COC(C)=O)[C@@H]2COC(C)=O)cc(OC)c1O`, the response, % of control at 0.25 h, 2.5 ug/ml falls from 105% to 95%.

Compared with `CC(C)[C@@H](C)/C=C/[C@@H](C)[C@H]1CC[C@H]2[C@@]3(O)C=C[C@@]4(O)C[C@@H](O)CC[C@]4(C)[C@H]3CC[C@]12C`, `COc1cc([C@H]2O[C@@H](c3cc(OC)c4c(c3)OCO4)[C@@H](COC(C)=O)[C@@H]2CO)cc2c1OCO2` is lower in response, % of control at 0.25 h, 2.5 ug/ml: 106% for the first, 85% for the second.

Each compound was assayed against T1, P-glycoprotein (ABCB1) (assay: Inhibition of P-glycoprotein-mediated multidrug resistance in adriamycin-resistant human A2780 cells assessed as calcein accumulation at 25 ug/ml after 15 mins relative to control). Details: probe calcein, values are per cent of control.
Type: cell-based

Going from `COc1cc([C@@H]2O[C@H](c3cc(OC)c4c(c3)OCO4)[C@@H](COC(C)=O)[C@@H]2CO)cc(OC)c1OC` to `COc1cc([C@@H]2O[C@H](c3cc(OC)c4c(c3)OCO4)[C@@H](COC(C)=O)[C@@H]2COC(C)=O)cc(OC)c1O`, the response, % of control at 0.25 h, 25 ug/ml falls from 138% to 101%.

Compared with `CC(C)[C@@H](C)/C=C/[C@@H](C)[C@H]1CC[C@H]2[C@@]3(O)C=C[C@@]4(O)C[C@@H](O)CC[C@]4(C)[C@H]3CC[C@]12C`, `COc1cc([C@H]2O[C@@H](c3cc(OC)c4c(c3)OCO4)[C@@H](COC(C)=O)[C@@H]2CO)cc2c1OCO2` is lower in response, % of control at 0.25 h, 25 ug/ml: 95% for the first, 94% for the second.

What follows are compounds tested against T1, P-glycoprotein (ABCB1) (assay: Inhibition of P-glycoprotein-mediated multidrug resistance in adriamycin-resistant human A2780 cells assessed as calcein accumulation at 0.25 ug/ml after 15 mins relative to verapamil). Details: probe calcein.
Type: cell-based

Compared with `COc1cc([C@@H]2O[C@H](c3cc(OC)c4c(c3)OCO4)[C@@H](COC(C)=O)[C@@H]2CO)cc(OC)c1OC`, `COc1cc([C@@H]2O[C@H](c3cc(OC)c4c(c3)OCO4)[C@@H](COC(C)=O)[C@@H]2COC(C)=O)cc(OC)c1O` is lower in inhibition at 0.25 h, 0.25 ug/ml: 110% for the first, 100% for the second.

Compared with `CC(C)[C@@H](C)/C=C/[C@@H](C)[C@H]1CC[C@H]2[C@@]3(O)C=C[C@@]4(O)C[C@@H](O)CC[C@]4(C)[C@H]3CC[C@]12C`, `COc1cc([C@H]2O[C@@H](c3cc(OC)c4c(c3)OCO4)[C@@H](COC(C)=O)[C@@H]2CO)cc2c1OCO2` is lower in inhibition at 0.25 h, 0.25 ug/ml: 109% for the first, 86% for the second.

These compounds were tested against T1, P-glycoprotein (ABCB1) (assay: Inhibition of P-glycoprotein-mediated multidrug resistance in adriamycin-resistant human A2780 cells assessed as calcein accumulation at 2.5 ug/ml after 15 mins relative to verapamil). Details: probe calcein.
Type: cell-based

First: COc1cc([C@@H]2O[C@H](c3cc(OC)c4c(c3)OCO4)[C@@H](COC(C)=O)[C@@H]2CO)cc(OC)c1OC
Second: COc1cc([C@@H]2O[C@H](c3cc(OC)c4c(c3)OCO4)[C@@H](COC(C)=O)[C@@H]2COC(C)=O)cc(OC)c1O
The inhibition at 0.25 h, 2.5 ug/ml of the first is higher: 110% for the first, 99% for the second.

Compared with `CC(C)[C@@H](C)/C=C/[C@@H](C)[C@H]1CC[C@H]2[C@@]3(O)C=C[C@@]4(O)C[C@@H](O)CC[C@]4(C)[C@H]3CC[C@]12C`, `COc1cc([C@H]2O[C@@H](c3cc(OC)c4c(c3)OCO4)[C@@H](COC(C)=O)[C@@H]2CO)cc2c1OCO2` is lower in inhibition at 0.25 h, 2.5 ug/ml: 111% for the first, 89% for the second.

The compounds below were run against T1, P-glycoprotein (ABCB1) (assay: Inhibition of P-glycoprotein-mediated multidrug resistance in adriamycin-resistant human A2780 cells assessed as calcein accumulation at 25 ug/ml after 15 mins relative to verapamil). Details: probe calcein.
Type: cell-based

First: COc1cc([C@@H]2O[C@H](c3cc(OC)c4c(c3)OCO4)[C@@H](COC(C)=O)[C@@H]2CO)cc(OC)c1OC
Second: COc1cc([C@@H]2O[C@H](c3cc(OC)c4c(c3)OCO4)[C@@H](COC(C)=O)[C@@H]2COC(C)=O)cc(OC)c1O
The inhibition at 0.25 h, 25 ug/ml of the first is higher: 107% for the first, 78% for the second.

Compared with `CC(C)[C@@H](C)/C=C/[C@@H](C)[C@H]1CC[C@H]2[C@@]3(O)C=C[C@@]4(O)C[C@@H](O)CC[C@]4(C)[C@H]3CC[C@]12C`, `COc1cc([C@H]2O[C@@H](c3cc(OC)c4c(c3)OCO4)[C@@H](COC(C)=O)[C@@H]2CO)cc2c1OCO2` is lower in inhibition at 0.25 h, 25 ug/ml: 73% for the first, 72% for the second.

These compounds were tested on A549 (assay: Antiinflammatory activity against human A549 cells assessed as inhibition of IL-1-alpha-induced ICAM1 expression). Details: not given.
Type: functional, cell-based
How it was run: (§1)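 A549 cells, 2 × 10^4/well seeded the day before, preincubated 1 h ± test compounds, then stimulated with IL-1α (1 ng/mL) or TNF-α (10 ng/mL) for 6 h. Fixed in 1% paraformaldehyde, mouse anti-human ICAM-1 then peroxidase anti-mouse IgG; o-phenylenediamine/H2O2 substrate, pH 5.3, 20 min 37 °C, A415. Expression as % of stimulated minus unstimulated absorbance.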

First: COc1cc([C@@H]2O[C@H](c3cc(OC)c4c(c3)OCO4)[C@@H](COC(C)=O)[C@@H]2CO)cc(OC)c1OC
Second: COc1cc([C@@H]2O[C@H](c3cc(OC)c4c(c3)OCO4)[C@@H](COC(C)=O)[C@@H]2COC(C)=O)cc(OC)c1O
The IC50 of the first is 2.2-fold higher: 189 µM for the first, 84.4 µM for the second. The second is the more potent here.

These compounds were tested on A549 (assay: Antiinflammatory activity against human A549 cells assessed as inhibition of TNF-alpha-induced ICAM1 expression). Details: not given.
Type: functional, cell-based
How it was run: as §1

First: COc1cc([C@@H]2O[C@H](c3cc(OC)c4c(c3)OCO4)[C@@H](COC(C)=O)[C@@H]2CO)cc(OC)c1OC
Second: COc1cc([C@@H]2O[C@H](c3cc(OC)c4c(c3)OCO4)[C@@H](COC(C)=O)[C@@H]2COC(C)=O)cc(OC)c1O
The IC50 of the first is 2.7-fold higher: 105 µM for the first, 38.6 µM for the second.

Each compound was assayed on A549 (assay: Cytotoxicity against human A549 cells after 24 hrs by MTT assay). Details: not given.
Type: functional, cell-based
How it was run: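 A549 cells, 2 × 10^4/well seeded the day before, exposed to test compounds 24 h; MTT 500 µg/mL pulsed for the final 4 h, formazan dissolved in 10% SDS overnight, A595. Viability as (sample − background)/(control − background) × 100.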

For `COc1cc([C@@H]2O[C@H](c3cc(OC)c4c(c3)OCO4)[C@@H](COC(C)=O)[C@@H]2CO)cc(OC)c1OC`, the Activity was “Not toxic”.
In the case of `COc1cc([C@@H]2O[C@H](c3cc(OC)c4c(c3)OCO4)[C@@H](COC(C)=O)[C@@H]2COC(C)=O)cc(OC)c1O`, the Activity is reported as “Not toxic”.

Source: ChEMBL document CHEMBL1158832, “Bioactive tetrahydrofuran lignans from Peperomia dindygulensis” (J Nat Prod, 2005)
